Measurements of several laboratories.
Each line is one published result; the experiments were not run side by side.
STK38L: Serine/threonine-protein kinase 38-like (STK38L, Homo sapiens, UniProt Q9Y2H1)

| Structure (SMILES) | target | assay | test system | conditions | measurement | value |
| --- | --- | --- | --- | --- | --- | --- |
| Cc1nn(C)cc1-c1nc2c(N3CCN(Cc4ccc(Cl)cc4)CC3)c(Cl)cnc2[nH]1 | Receptor tyrosine-protein kinase erbB-3 (ERBB3, Homo sapiens, UniProt P21860) | binding, competition with immobilised ligand |  | 1 µM | remaining binding | 95% |
| C=C=CCN | Primary amine oxidase, liver isozyme (Bos taurus, UniProt Q29437) | enzyme activity, inhibitor, fluorescence |  |  | kinact/KI | 9220 M⁻¹ s⁻¹ |
| COc1cc(Nc2ncc(F)c(Nc3ccc4c(n3)NC(=O)C(C)(C)O4)n2)cc(OC)c1OC | STK38L | binding |  | 10 µM | inhibition | 48% |
| COc1ncccc1-c1cnn2ccc(N3CCN(C(=O)OC(C)C)CC3)nc12 | STK38L | binding, competition with immobilised ligand |  | 1 µM | remaining binding | 100% |
| C#Cc1n[nH]c2c(-c3cn(C(C)c4ccccn4)c(=O)[nH]c3=O)cc(F)cc12 (stereo not shown) | Insulin receptor (INSR, Homo sapiens, UniProt P06213) | enzyme activity, inhibitor |  | 1 µM | inhibition | 8.5% |
| Nc1ncc(-c2nc(N3CCOCC3)nc(N3CCOCC3)n2)c(C(F)F)n1 | Calcium/calmodulin-dependent protein kinase type II subunit gamma (CAMK2G, Homo sapiens, UniProt Q13555) | binding, competition with immobilised ligand |  | 10 µM | remaining binding | 73% |
| CCN(CC)CCCC[C@H](NC(=O)[C@H](CC(C)C)NC(=O)[C@H](C)NC(=O)[C@H](Cc1ccccc1)NC(=O)c1ccc(C(C)(C)C)cc1)C(=O)N[C@@H](CO)C(=O)OC | Bromodomain-containing protein 2, BD1 (BRD2, Homo sapiens, UniProt P25440) | thermal stability, DSF |  | 25 µM | ΔTm | 0.19 °C |
| CC1CCCN(c2ncc(Cl)c(Nc3ccc4c(c3)n(CCC(C)(C)O)c(=O)n4C)n2)C1 (stereo not shown) | B-cell lymphoma 6 protein (BCL6, Homo sapiens, UniProt P41182) | protein level, degrader | SU-DHL-4 |  | Dmax | 85% |
| CCCCCCCCCCCCCC(=O)O[C@@H]1[C@@H](C)[C@@]2(O)[C@@H](C=C(CO)C[C@]3(O)C(=O)C(C)=C[C@@H]23)[C@@H]2C(C)(C)[C@]12OC(C)=O | Adenosine receptor A2b (Adora2b, Rattus norvegicus, UniProt P29276) | cAMP, agonist | H9c2 |  | Emax | 19.6% |
| C[C@H](C(=O)N[C@H]1COc2ccccc2[C@@H]1S(C)(=O)=O)c1ccc(F)cc1 | Beta-3 adrenergic receptor (ADRB3, Homo sapiens, UniProt P13945) | cell-free assay |  | 10 µM | inhibition | -12% |
